Data reported in ChEMBL document CHEMBL5385965, “Discovery of novel positive allosteric modulators targeting GluN1/2A NMDARs as anti-stroke therapeutic agents” (RSC Med Chem, 2024).
Calls of active or inactive are those of the source. The calls are words filed in the database; no cut-off is given here.

Experiments:
[1] = molecular target: T1, Glutamate NMDA receptor; GRIN1/GRIN2B (Homo sapiens) (UniProt Q05586+Q13224); assay: Positive allosteric modulation of GluN1/N2B (unknown origin) transfected in HEK293 cells assessed as potentiation of Glu/Gly-induced calcium influx by Cal-520 AM dye based assay; format: cell-based
How it was run: (§1)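 HEK293 cells were co-transfected 1:1 with GluN1 plus GluN2A or GluN2B at 90% confluence and seeded 40 000/well on poly-D-lysine plates overnight. Cells were loaded with Cal-520 AM for 1.5 h at 37 °C, and compounds were tested at 10 μM. Responses to Glu (2 mM)/Gly (100 μM) were recorded in HEPES-buffered Tyrode's (pH 7.2) at Ex 485/Em 515 nm every 1.6 s, expressed as area under the FMAX/F0 curve.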

PC-12 [2] = assay: Neuroprotective activity against glutamate-induced excitotoxicity in rat PC12 cells assessed as cell viability at 0.1 uM preincubated for 4 hrs followed by glutamate treatment for 24 hrs by CCK8 assay (reference value: 44.89 +/- 2.08 %); format: functional; details: time 28 hrs, read-out: Activity
PC-12 [3] = assay: Neuroprotective activity against glutamate-induced excitotoxicity in rat PC12 cells assessed as cell viability at 1 uM preincubated for 4 hrs followed by glutamate treatment for 24 hrs by CCK8 assay (reference value: 43.19 +/- 2.98 %); format: functional; details: time 28 hrs, read-out: Activity
PC-12 [4] = assay: Neuroprotective activity against glutamate-induced excitotoxicity in rat PC12 cells assessed as cell viability at 10 uM preincubated for 4 hrs followed by glutamate treatment for 24 hrs by CCK8 assay (reference value: 43.75 +/- 2.04 %); format: functional; details: time 28 hrs, read-out: Activity
[5] = Cytotoxicity against rat PC12 cells assessed as cell viability at 10 uM incubated for 4 hrs by CCK8 assay relative to control; format: toxicity, cell-based, PC-12; details: read-out: Activity
HT-22 [6] = assay: Neuroprotective activity against glutamate-induced excitotoxicity in mouse HT-22 cells assessed as cell viability at 0.1 uM preincubated for 4 hrs followed by glutamate treatment for 24 hrs by CCK8 assay (reference value: 30.31 +/- 2.02 %); format: functional; details: time 28 hrs, read-out: Activity
HT-22 [7] = assay: Neuroprotective activity against glutamate-induced excitotoxicity in mouse HT-22 cells assessed as cell viability at 1 uM preincubated for 4 hrs followed by glutamate treatment for 24 hrs by CCK8 assay (reference value: 35.56 +/- 2.12 %); format: functional; details: time 28 hrs, read-out: Activity
HT-22 [8] = assay: Neuroprotective activity against glutamate-induced excitotoxicity in mouse HT-22 cells assessed as cell viability at 10 uM preincubated for 4 hrs followed by glutamate treatment for 24 hrs by CCK8 assay (reference value: 34.80 +/- 4.02 %); format: functional; details: time 28 hrs, read-out: Activity
[9] = molecular target: T1, Glutamate NMDA receptor; GRIN1/GRIN2B (Homo sapiens); assay: […] of GluN1/N2B (unknown origin) transfected in HEK293 cells assessed as potentiation of Glu/Gly-induced calcium influx by Cal-520 AM dye based assay; format: cell-based; how it was run: as §1
Mus musculus [10] = assay: Neuroprotective activity against tMCAO-reperfusion induced nerve injury in C57BL/6 mouse model assessed as reduction in volume of ischemia cerebral infarction at 10 mg/kg, ip measured after 22 hrs by TTC staining based analysis (reference value: 130.60 +/- 9.93 mm3); format: functional
Mus musculus [11] = assay: Neuroprotective activity against tMCAO-reperfusion induced nerve injury in C57BL/6 mouse model assessed as recovery of neurological deficit score at 10 mg/kg, ip measured after 22 hrs; format: functional, organism-based
How it was run: (§2)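 Male C57BL/6 mice (6–8 weeks, 18–22 g) were randomized and given 1, 5 or 10 mg/kg i.p. in 5% DMSO, 20% PEG300, 5% Tween-80 in saline. Under isoflurane, the left MCA was occluded with a nylon monofilament for 1.5 h, then reperfused, with body temperature held at 37 °C. Neurological scores were taken after tMCAO. n=6, mean ± SD, one-way ANOVA with Dunnett's test vs vehicle.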

[12] = molecular target: Glutamate NMDA receptor; GRIN1/GRIN2A (Homo sapiens) (UniProt Q05586+Q12879); assay: Positive allosteric modulation of GluN1/N2A (unknown origin) transfected in HEK293 cells assessed as potentiation of Glu/Gly-induced calcium influx by Cal-520 AM dye based assay; format: cell-based; details: filed as positive allosteric modulator; how it was run: as §1
[13] = molecular target: Glutamate NMDA receptor; GRIN1/GRIN2A/GRIN2B (Homo sapiens) (UniProt Q05586+Q12879+Q13224); assay: Positive allosteric modulation of GluN1/N2A/N2B (unknown origin) transfected in HEK293 cells assessed as potentiation of Glu/Gly-induced calcium influx by Cal-520 AM dye based assay; format: cell-based
Mus musculus [14] = assay: Neuroprotective activity against tMCAO-reperfusion induced nerve injury in C57BL/6 mouse model assessed as reduction in volume of ischemia cerebral infarction at 5 mg/kg, ip measured after 22 hrs by TTC staining based analysis relative to control; format: functional; parameters: scale not given: the % may be the effect or the level left
Mus musculus [15] = assay: Neuroprotective activity against tMCAO-reperfusion induced nerve injury in C57BL/6 mouse model assessed as reduction in volume of ischemia cerebral infarction at 10 mg/kg, ip measured after 22 hrs by TTC staining based analysis relative to control; format: functional; parameters: scale not given: the % may be the effect or the level left
Mus musculus [16] = assay: Neuroprotective activity against tMCAO-reperfusion induced nerve injury in C57BL/6 mouse model assessed as reduction in volume of ischemia cerebral infarction at 5 mg/kg, ip measured after 22 hrs by TTC staining based analysis (reference value: 130.60 +/- 9.93 mm3); format: functional
Mus musculus [17] = assay: Neuroprotective activity against tMCAO-reperfusion induced nerve injury in C57BL/6 mouse model assessed as recovery of neurological deficit score at 5 to 10 mg/kg, ip measured after 22 hrs; format: functional, organism-based; details: dose 5-10 mg/kg; how it was run: as §2

Row | SMILES | Activity [1] | viability at 0.1 µM (PC-12 [2]) [%] | viability at 1 µM (PC-12 [3]) [%] | viability at 10 µM (PC-12 [4]) [%] | viability at 4 h, 10 µM [5] [%] | viability at 0.1 µM (HT-22 [6]) [%] | viability at 1 µM (HT-22 [7]) [%] | viability at 10 µM (HT-22 [8]) [%] | also measured
1 | CCN(CC)CCCC(C)Nc1ccnc2cc(Cl)ccc12 (configuration not stated) | inactive |  |  |  |  |  |  |  | 
2 | C[C@H](CCc1ccc(O)cc1)NCCc1ccc(O)c(O)c1 | inactive |  |  |  |  |  |  |  | 
3 | COc1cc(/C=C/C(=O)NCCc2ccc(O)cc2)ccc1O | inactive |  |  |  |  |  |  |  | 
4 | COc1cc(/C=C/C(=O)NCCc2ccc(O)cc2)cc(OC)c1O | inactive |  |  |  |  |  |  |  | 
5 | CCCCCCC/C=C/C(=O)CCc1ccc(O)c(OC)c1 | inactive |  |  |  |  |  |  |  | 
6 | CC(Cc1ccc(O)c(O)c1)C(C)Cc1ccc(O)c(O)c1 (configuration not stated) | inactive |  |  |  |  |  |  |  | 
7 | N[C@@H](CC(=O)N1CCn2c(nnc2C(F)(F)F)C1)Cc1cc(F)c(F)cc1F [SITAGLIPTIN] | inactive | 62.6 | 69.5 | 77.8 | 95.5 | 24.8 | 71 | 52.4 | 
8 | COC(=O)[C@@H](Cc1ccc(O)c(O)c1)OC(=O)/C=C/c1ccc(O)c(O)c1 [METHYL ROSMARINATE] | inactive | 74.1 | 75.2 | 53.6 | 69.6 | 46.3 | 80.4 | 25.6 | 
9 | COc1cc(C(=O)OCCCCNC(=N)N)cc(OC)c1O | inactive |  |  |  |  |  |  |  | 
10 | O=C(/C=C/c1ccc(O)c(O)c1)OC(Cc1ccc(O)c(O)c1)C(=O)O (configuration not stated) | inactive |  |  |  |  |  |  |  | 
11 | O=C(/C=C/C=C/c1ccc2c(c1)OCO2)N1CCCCC1 [PIPERINE] | inactive | 66.2 | 57.3 | 35.2 | 98.3 | 36.5 | 87.8 | 24.5 | 
12 | COc1cc(/C=C/C(=O)NCC(O)c2ccc(O)cc2)ccc1O (configuration not stated) | inactive | 64.2 | 66.5 | 62.8 | 96.6 | 42.7 | 77.6 | 39.6 | 
13 | COc1cc(OC/C=C(\C)CCC=C(C)C)c2ccc(=O)oc2c1 | inactive | 67.4 | 69 | 70.1 | 74.7 | 34.9 | 69 | 41.4 | 
14 | C=CCN1C[C@H](C(=O)N(CCCN(C)C)C(=O)NCC)C[C@@H]2c3cccc4[nH]cc(c34)C[C@H]21 [CABERGOLINE] | inactive | 63.9 | 68.2 | 87.5 | 94.8 | 37.7 | 73.8 | 37.4 | 
15 | CC(C)=CCC/C(C)=C/COc1ccc2ccc(=O)oc2c1 | inactive |  |  |  |  |  |  |  | 
16 | C=CCc1ccc(O)c(-c2ccc(O)c(CC=C)c2)c1 | inactive |  |  |  |  |  |  |  | Activity [9]: Active
17 | CC1=NN(c2ccccc2)C(=O)C1 [EDARAVONE] |  |  |  |  |  |  |  |  | Activity (Mus musculus [10]): 68.04 mm3; Activity (Mus musculus [11]): Active
18 | O=C(CCc1ccccc1)C[C@@H](O)/C=C/c1ccccc1 | inactive |  |  |  |  |  |  |  | 
19 | COc1ccc(C(O)CNC(=O)/C=C/c2ccccc2)cc1 (configuration not stated) | inactive |  |  |  |  |  |  |  | Activity [12]: Dose-Dependent Effect; Activity [13]: inactive; Activity (Mus musculus [14]): 30.68%; Activity (Mus musculus [15]): 42.7%; Activity (Mus musculus [16]): 90.53 mm3; Activity (Mus musculus [10]): 74.83 mm3; Activity (Mus musculus [17]): Active
20 | COCCCOc1ccnc(C[S+]([O-])c2nc3ccccc3[nH]2)c1C (configuration not stated) [RABEPRAZOLE] | inactive | 64.7 | 66.7 | 60.9 | 93.2 | 39.9 | 76.5 | 16 | 
21 | COc1cc(CCC(=O)CC(O)CCc2ccc(O)c(OC)c2)ccc1O (configuration not stated) [HEXAHYDROCURCUMIN] | inactive | 66 | 52.4 | 66.5 | 73.3 | 41.4 | 103 | 42.9 | Activity [12]: Active
22 | CC(C)=CCC/C(C)=C/COc1c2ccoc2cc2oc(=O)ccc12 | inactive |  |  |  |  |  |  |  | 
23 | O=C(CCCCc1ccc2c(c1)OCO2)N1CCCCC1 | inactive |  |  |  |  |  |  |  | 
24 | COc1cc(CNC(=O)CCCCCCC(C)C)ccc1O [DIHYDROCAPSAICIN] | inactive | 66.1 | 76.1 | 102 | 104 | 32.6 | 95.4 | 43.3 | 
